# Tests used:
# [1] = molecular target: T1, Sodium- and chloride-dependent glycine transporter 2 (Homo sapiens, UniProt Q9Y345); assay: Inhibition of human GlyT2 expressed in CHO cells assessed as inhibition of [3H]glycine uptake by liquid scintillation counting; assay type: cell-based
# T1 sequence (Q9Y345 whole entry): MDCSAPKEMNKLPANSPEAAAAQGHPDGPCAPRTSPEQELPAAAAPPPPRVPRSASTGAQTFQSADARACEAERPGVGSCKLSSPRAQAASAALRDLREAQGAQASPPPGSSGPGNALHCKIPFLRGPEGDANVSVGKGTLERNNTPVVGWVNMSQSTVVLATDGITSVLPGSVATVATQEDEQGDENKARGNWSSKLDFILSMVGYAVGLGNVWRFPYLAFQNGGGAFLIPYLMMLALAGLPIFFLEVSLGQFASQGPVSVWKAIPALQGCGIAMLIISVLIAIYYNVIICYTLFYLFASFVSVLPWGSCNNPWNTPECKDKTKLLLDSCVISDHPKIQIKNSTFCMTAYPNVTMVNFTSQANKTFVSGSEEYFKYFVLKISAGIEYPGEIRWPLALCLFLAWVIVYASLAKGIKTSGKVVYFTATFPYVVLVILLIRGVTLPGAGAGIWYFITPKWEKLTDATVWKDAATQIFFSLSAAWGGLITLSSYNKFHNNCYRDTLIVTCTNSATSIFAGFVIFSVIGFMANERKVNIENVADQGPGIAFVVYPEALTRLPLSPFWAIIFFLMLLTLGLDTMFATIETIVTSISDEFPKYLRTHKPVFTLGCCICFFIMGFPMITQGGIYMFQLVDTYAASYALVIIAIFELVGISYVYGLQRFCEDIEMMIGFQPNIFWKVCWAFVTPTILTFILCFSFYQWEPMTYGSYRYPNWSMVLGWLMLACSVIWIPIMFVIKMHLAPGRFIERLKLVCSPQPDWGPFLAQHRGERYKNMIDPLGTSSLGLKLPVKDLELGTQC
# Outline: (§1)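 [3H]-glycine uptake inhibition in cells transfected with human GlyT1 or human GlyT2 cDNA. EC50 values averaged from at least two independent experiments.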
# [2] = Aqueous solubility of the compound by lyophilisate solubility assay; assay type: physicochemical; settings: buffer
# Outline: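 LYSA: compound in DMSO solution lyophilized, then dissolved in 0.05 M phosphate buffer pH 6.5, stirred 1 h and shaken 2 h; solubility in µg/ml.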
# [3] = molecular target: T2, Sodium- and chloride-dependent glycine transporter 1 (Homo sapiens, UniProt P48067); assay: Inhibition of human GlyT1 expressed in CHO cells assessed as inhibition of [3H]glycine uptake by liquid scintillation counting; assay type: cell-based; outline: as §1
# T2 sequence (P48067 whole entry): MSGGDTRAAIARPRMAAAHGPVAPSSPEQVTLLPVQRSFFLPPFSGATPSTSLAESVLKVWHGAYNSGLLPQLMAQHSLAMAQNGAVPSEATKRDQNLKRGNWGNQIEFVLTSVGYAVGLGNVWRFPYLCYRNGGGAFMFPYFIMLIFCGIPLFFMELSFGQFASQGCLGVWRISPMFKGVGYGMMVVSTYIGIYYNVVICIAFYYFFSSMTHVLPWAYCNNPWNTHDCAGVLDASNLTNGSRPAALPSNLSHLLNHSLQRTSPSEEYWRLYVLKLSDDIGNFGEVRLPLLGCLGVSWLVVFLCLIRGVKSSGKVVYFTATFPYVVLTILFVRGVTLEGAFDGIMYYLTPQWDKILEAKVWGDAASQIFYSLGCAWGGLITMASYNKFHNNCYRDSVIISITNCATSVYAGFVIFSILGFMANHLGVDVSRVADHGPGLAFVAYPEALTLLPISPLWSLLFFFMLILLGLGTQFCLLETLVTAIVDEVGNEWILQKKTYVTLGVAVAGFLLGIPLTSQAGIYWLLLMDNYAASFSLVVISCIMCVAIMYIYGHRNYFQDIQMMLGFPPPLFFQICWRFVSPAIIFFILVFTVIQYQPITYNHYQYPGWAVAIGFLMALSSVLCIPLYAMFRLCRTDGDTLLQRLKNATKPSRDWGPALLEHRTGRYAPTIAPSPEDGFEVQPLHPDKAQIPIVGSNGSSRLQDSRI
# [4] = Permeability of the compound by PAMPA; assay type: ADME; settings: read-out: permeability
# Outline: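 PAMPA: permeation constant Pe (10^-6 cm/s) measured through artificial membranes.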
# Mus musculus = assay: Antipsychotic activity in po dosed mouse assessed as inhibition of L-687414-induced hyperlocomotion after 60 mins; assay type: functional; settings: 1 h, read-out: ID50 (the source's name)
# Outline: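 Mice given compound orally, n = 8 per group; hyperlocomotion induced by L-687,414. Horizontal activity counts recorded over a 60-min period and reported as group means. ID50 (mg/kg) derived from dose-dependent inhibition of the L-687,414-induced response.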
# hERG (KCNH2) = hERG (KCNH2) (Homo sapiens, UniProt Q12809); assay: Inhibition of human ERG at 10 uM by patch clamp assay
# hERG (KCNH2), sequence (Q12809 whole entry): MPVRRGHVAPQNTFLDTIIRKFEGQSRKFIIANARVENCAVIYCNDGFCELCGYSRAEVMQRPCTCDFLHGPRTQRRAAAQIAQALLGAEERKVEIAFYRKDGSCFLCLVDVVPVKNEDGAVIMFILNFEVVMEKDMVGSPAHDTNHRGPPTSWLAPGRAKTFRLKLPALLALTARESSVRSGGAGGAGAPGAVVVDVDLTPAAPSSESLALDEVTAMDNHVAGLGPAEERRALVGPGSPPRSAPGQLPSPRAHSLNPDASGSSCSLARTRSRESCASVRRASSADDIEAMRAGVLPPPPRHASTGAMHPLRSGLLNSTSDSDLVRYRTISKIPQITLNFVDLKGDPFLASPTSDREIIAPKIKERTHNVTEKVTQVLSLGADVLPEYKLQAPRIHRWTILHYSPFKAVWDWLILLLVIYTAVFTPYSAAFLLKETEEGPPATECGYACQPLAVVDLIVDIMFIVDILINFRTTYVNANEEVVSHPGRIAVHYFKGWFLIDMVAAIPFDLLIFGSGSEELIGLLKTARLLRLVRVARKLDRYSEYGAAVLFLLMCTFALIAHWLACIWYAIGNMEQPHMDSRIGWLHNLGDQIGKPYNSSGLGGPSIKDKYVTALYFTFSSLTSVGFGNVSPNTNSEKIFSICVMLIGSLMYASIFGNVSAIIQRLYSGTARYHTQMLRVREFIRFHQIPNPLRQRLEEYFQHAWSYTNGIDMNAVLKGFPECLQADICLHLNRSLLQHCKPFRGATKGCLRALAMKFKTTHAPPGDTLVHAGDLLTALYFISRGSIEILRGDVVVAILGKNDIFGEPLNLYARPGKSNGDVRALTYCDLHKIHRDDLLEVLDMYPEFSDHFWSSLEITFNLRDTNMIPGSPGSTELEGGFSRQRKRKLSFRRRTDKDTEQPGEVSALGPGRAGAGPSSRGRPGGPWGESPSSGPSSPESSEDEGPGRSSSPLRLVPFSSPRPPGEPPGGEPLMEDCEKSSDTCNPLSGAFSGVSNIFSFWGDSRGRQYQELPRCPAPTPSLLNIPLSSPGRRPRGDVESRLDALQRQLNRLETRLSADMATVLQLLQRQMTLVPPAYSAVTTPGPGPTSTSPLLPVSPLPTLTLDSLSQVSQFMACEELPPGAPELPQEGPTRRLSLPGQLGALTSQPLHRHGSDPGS
# Outline: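 hERG block measured by patch clamp at 10 µM; values averaged from at least two independent experiments.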
# [5] = Clearance in rat; assay type: ADME, organism-based; settings: in vivo
# [6] = Ratio of drug level in brain to plasma in rat; assay type: ADME; settings: read-out: BPR
# [7] = Volume of distribution in rat; assay type: ADME, organism-based; settings: in vivo
# [8] = Oral bioavailability in rat; assay type: ADME, organism-based; settings: in vivo
# [9] = molecular target: T2, Sodium- and chloride-dependent glycine transporter 1; assay: Inhibition of human GlyT1; outline: as §1
# [10] = Intrinsic clearance in human liver microsomes assessed per mg of protein; assay type: ADME, Microsome
# Homo sapiens = organism: Homo sapiens; assay: Selectivity ratio of EC50 for human GlyT2 to EC50 for human GlyT1
# Outline: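 Ratio of the two EC50s from a [³H]-glycine uptake inhibition assay run in cells transfected with human GlyT1 cDNA or human GlyT2 cDNA. Each EC50 is the average of at least two independent experiments.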
# Cytochrome P450 2C9 = Cytochrome P450 2C9 (Homo sapiens, UniProt P11712); assay: Inhibition of CYP2C9; assay type: ADME
# Cytochrome P450 2C9, sequence (P11712 whole entry): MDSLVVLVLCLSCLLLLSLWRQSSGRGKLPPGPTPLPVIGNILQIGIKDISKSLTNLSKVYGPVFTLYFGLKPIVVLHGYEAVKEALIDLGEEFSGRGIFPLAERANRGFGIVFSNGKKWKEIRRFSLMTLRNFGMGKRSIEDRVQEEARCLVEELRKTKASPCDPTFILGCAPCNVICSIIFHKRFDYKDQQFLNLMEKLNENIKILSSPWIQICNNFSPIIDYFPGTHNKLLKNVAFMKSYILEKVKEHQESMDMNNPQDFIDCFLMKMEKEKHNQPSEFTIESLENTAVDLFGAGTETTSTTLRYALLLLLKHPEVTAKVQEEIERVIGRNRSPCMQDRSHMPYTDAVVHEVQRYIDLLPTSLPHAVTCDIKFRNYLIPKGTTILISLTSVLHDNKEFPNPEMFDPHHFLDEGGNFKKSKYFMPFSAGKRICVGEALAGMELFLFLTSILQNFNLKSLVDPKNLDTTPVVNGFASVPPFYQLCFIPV
# Cytochrome P450 2D6 = Cytochrome P450 2D6 (Homo sapiens, UniProt P10635); assay: Inhibition of CYP2D6; assay type: ADME
# Cytochrome P450 2D6, sequence (P10635 whole entry): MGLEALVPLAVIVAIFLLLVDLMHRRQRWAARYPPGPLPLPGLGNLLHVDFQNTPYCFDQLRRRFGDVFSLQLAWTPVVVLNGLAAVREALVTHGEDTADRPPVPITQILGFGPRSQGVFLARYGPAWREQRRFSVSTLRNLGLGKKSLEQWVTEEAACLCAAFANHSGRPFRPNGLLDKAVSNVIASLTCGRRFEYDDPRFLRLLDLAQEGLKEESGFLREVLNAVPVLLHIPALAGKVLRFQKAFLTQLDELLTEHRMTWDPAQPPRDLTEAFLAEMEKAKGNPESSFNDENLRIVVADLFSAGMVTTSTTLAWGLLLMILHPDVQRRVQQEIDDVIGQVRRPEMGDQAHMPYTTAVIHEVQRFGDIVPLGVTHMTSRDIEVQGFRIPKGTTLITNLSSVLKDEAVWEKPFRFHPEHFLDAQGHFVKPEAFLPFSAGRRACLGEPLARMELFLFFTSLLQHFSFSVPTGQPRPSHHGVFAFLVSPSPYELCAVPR
# Cytochrome P450 3A4 = Cytochrome P450 3A4 (Homo sapiens, UniProt P08684); assay: Inhibition of CYP3A4; assay type: ADME
# Cytochrome P450 3A4, sequence (P08684 whole entry): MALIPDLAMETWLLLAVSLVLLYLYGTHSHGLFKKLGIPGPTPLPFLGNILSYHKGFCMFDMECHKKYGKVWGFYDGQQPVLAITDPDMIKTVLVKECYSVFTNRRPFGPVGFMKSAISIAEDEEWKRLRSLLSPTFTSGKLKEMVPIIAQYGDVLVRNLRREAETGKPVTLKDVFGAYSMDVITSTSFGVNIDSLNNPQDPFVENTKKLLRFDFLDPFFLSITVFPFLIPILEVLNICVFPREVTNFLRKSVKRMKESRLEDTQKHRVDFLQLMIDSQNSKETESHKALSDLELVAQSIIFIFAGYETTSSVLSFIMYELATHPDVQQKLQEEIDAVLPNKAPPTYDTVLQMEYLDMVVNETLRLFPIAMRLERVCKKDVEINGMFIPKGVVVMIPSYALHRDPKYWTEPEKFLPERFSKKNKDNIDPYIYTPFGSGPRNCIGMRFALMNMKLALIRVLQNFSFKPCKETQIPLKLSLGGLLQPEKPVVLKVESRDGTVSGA
# [11] = Intrinsic clearance in mouse liver microsomes assessed per mg of protein; assay type: ADME, Microsome
# [12] = molecular target: T1, Sodium- and chloride-dependent glycine transporter 2; assay: Inhibition of human GlyT2; outline: as §1
Compound,EC50 [1] [nM],solubility [2] [µg/mL],EC50 [3] [nM],Papp [4] [×10⁻⁶ cm/s],ED50 (Mus musculus) [mg/kg],other results
C[C@H](Oc1ccc(S(C)(=O)=O)cc1C(=O)N1Cc2ccc(C(F)(F)F)nc2C1)C(F)(F)F,> 30000,429,250,5.5,–,–
Cc1cccc2c1CN(C(=O)c1cc(S(C)(=O)=O)ccc1O[C@@H](C)C(F)(F)F)C2,> 30000,73,3360,4.2,–,–
C[C@H](Oc1ccc(S(C)(=O)=O)cc1C(=O)N1Cc2cnc(C(F)(F)F)cc2C1)C(F)(F)F,> 30000,470,132,3.9,–,–
CS(=O)(=O)c1ccc(OCCC(F)(F)F)c(C(=O)N2Cc3cc(C(F)(F)F)cnc3C2)c1,> 30000,513,111,4.3,3,–
C[C@H](Oc1ccc(S(C)(=O)=O)cc1C(=O)N1Cc2ccc(N3CCCC3)cc2C1)C(F)(F)F,14300,< 1,180,0.8,–,–
C[C@H](Oc1ccc(S(C)(=O)=O)cc1C(=O)N1Cc2ccc(-c3ccccc3)cc2C1)C(F)(F)F,12000,4,13,2.6,6,inhibition at 10 µM (hERG (KCNH2)): 67%
CS(=O)(=O)c1ccc(-c2ccc(F)cc2)c(C(=O)N2Cc3ccc(C4CCOCC4)cc3C2)c1,> 30000,15,16,1.4,0.3,inhibition at 10 µM (hERG (KCNH2)): 36%
CS(=O)(=O)c1ccc(OCc2ccccc2)c(C(=O)N2Cc3cc(C(F)(F)F)cnc3C2)c1,> 30000,72,805,0.8,–,–
C[C@H](Oc1ccc(S(C)(=O)=O)cc1C(=O)N1Cc2ccc(-c3ccncc3)cc2C1)C(F)(F)F,> 30000,25,17,4.2,3,inhibition at 10 µM (hERG (KCNH2)): 58%
C[C@H](Oc1ccc(S(C)(=O)=O)cc1C(=O)N1Cc2ccc(N3CCOCC3)cc2C1)C(F)(F)F,> 30000,355,275,4.3,–,–
C[C@H](Oc1ccc(S(C)(=O)=O)cc1C(=O)N1Cc2ccccc2C1)C(F)(F)F,> 30000,< 1,2540,0.8,–,–
C[C@H](Oc1ccc(S(C)(=O)=O)cc1C(=O)N1Cc2ccc(N3CCN(C)CC3)cc2C1)C(F)(F)F,> 30000,490,2080,1.5,–,–
CS(=O)(=O)c1ccc(OCCC(F)(F)F)c(C(=O)N2Cc3ccc(C4CCOCC4)cc3C2)c1,> 30000,334,137,4.1,–,–
COc1cccc2c1CN(C(=O)c1cc(S(C)(=O)=O)ccc1O[C@@H](C)C(F)(F)F)C2,> 30000,85,1940,4.8,–,–
CC(C)Oc1ccc(S(C)(=O)=O)cc1C(=O)N1Cc2cc(C(F)(F)F)cnc2C1,> 30000,114,70,4.1,1,inhibition at 10 µM (hERG (KCNH2)): 10%
C[C@H](Oc1ccc(S(C)(=O)=O)cc1C(=O)N1Cc2ccc(C(F)(F)F)cc2C1)C(F)(F)F,> 30000,1,21,0.7,2,clearance [5]: 1.7 mL/min/kg; Kp [6]: 1; inhibition at 10 µM (hERG (KCNH2)): 59%; Vd [7]: 2.9 L/kg; bioavailability [8]: 23%
C[C@H](Oc1ccc(S(C)(=O)=O)cc1C(=O)N1Cc2ccc(Cl)cc2C1)C(F)(F)F,–,< 1,–,4.4,20,EC50 [9]: 135 nM; microsomal CLint [10]: 2.4 µL/min/mg; Ratio EC50 (Homo sapiens): > 200; IC50 (Cytochrome P450 2C9): > 38000 nM; IC50 (Cytochrome P450 2D6): > 38000 nM; IC50 (Cytochrome P450 3A4): > 38000 nM; microsomal CLint [11]: 23.3 µL/min/mg; EC50 [12]: 30000 nM
CS(=O)(=O)c1ccc(N2CCOCC2)c(C(=O)N2Cc3cc(C(F)(F)F)cnc3C2)c1,> 30000,495,3000,0.9,–,–
CS(=O)(=O)c1ccc(-c2ccc(F)c(F)c2)c(C(=O)N2Cc3cc(C(F)(F)F)cnc3C2)c1,> 30000,42,30,6.4,1,inhibition at 10 µM (hERG (KCNH2)): 38%
C[C@H](Oc1ccc(S(C)(=O)=O)cc1C(=O)N1Cc2cccc(C#N)c2C1)C(F)(F)F,> 30000,259,770,0.8,–,–
C[C@H](Oc1ccc(S(C)(=O)=O)cc1C(=O)N1Cc2ccc(-c3ccccn3)cc2C1)C(F)(F)F,> 30000,30,84,0.8,–,–
COc1ccc2c(c1)CN(C(=O)c1cc(S(C)(=O)=O)ccc1O[C@@H](C)C(F)(F)F)C2,> 30000,46,180,2.7,–,–
C[C@H](Oc1ccc(S(C)(=O)=O)cc1C(=O)N1Cc2ccc(C3CCCCO3)cc2C1)C(F)(F)F (stereo partly specified),> 30000,< 1,205,0.9,–,–
CC(C)COc1ccc(S(C)(=O)=O)cc1C(=O)N1Cc2cc(C(F)(F)F)cnc2C1,> 30000,445,30,5.5,–,inhibition at 10 µM (hERG (KCNH2)): 37%

# From ChEMBL document CHEMBL1629713, “Discovery of benzoylisoindolines as a novel class of potent, selective and orally active GlyT1 inhibitors” (Bioorg Med Chem Lett, 2010)
